Experimental data of several laboratories.
Lines come from different studies, so protocols differ.
Target: Serine/threonine-protein kinase BRSK1 (BRSK1, Homo sapiens, UniProt Q8TDC3)
Residues used in one study (Q8TDC3 1-778): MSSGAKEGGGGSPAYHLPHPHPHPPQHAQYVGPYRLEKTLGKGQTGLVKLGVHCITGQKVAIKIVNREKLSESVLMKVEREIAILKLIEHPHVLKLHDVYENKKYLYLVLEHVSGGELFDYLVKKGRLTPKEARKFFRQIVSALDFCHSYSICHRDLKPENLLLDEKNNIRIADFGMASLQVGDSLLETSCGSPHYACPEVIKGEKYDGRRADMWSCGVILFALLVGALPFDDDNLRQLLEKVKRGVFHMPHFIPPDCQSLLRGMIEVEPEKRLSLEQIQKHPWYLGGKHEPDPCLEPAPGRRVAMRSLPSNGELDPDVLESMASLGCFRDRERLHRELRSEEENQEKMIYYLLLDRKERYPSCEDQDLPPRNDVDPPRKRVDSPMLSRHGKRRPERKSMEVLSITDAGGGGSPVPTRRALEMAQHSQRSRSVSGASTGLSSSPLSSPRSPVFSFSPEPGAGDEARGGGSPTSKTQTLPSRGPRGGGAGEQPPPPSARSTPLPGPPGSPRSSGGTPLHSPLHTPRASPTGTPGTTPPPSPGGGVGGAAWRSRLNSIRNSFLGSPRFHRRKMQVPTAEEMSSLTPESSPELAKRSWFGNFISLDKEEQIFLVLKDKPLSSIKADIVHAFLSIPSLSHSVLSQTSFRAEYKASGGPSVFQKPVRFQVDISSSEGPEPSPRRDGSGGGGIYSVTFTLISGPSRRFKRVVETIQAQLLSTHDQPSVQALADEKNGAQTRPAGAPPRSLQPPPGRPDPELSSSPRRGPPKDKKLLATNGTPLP

Structure (SMILES)	test	conditions	remaining binding [%]
Cc1c[nH]c2nccc(Oc3c(F)cc(Nc4cc(Cl)nc(N)n4)cc3F)c12	cell-free assay, competition with immobilised ligand	0.1 µM	96
O=C(NCCCN1CCOCC1)c1ccc(Nc2nccc(-c3cc4ccccc4s3)n2)cc1	binding, competition with immobilised ligand	1 µM	70
O=C(Nc1c[nH]nc1C(=O)NC1CCNCC1)c1cc(F)cc(F)c1	binding, competition with immobilised ligand	1 µM	89
CN(c1nccc(-c2cnn3ncccc23)n1)C1CC1	binding	1 µM	100
FC(F)(F)Oc1cccc(-c2cnc3ccc(-c4ccncc4)nn23)c1	cell-free assay, competition with immobilised ligand	5 µM	85
CN(c1ccnc(CNc2nc(Nc3ccc4c(c3)CC(=O)N4)ncc2C(F)(F)F)n1)S(C)(=O)=O	cell-free assay, competition with immobilised ligand	1 µM	43
COc1cnc(Nc2cccc(S(N)(=O)=O)c2)nc1N1CCN(c2ccccc2)CC1	binding, competition with immobilised ligand	1 µM	96
CCN1CCN(Cc2ccc(C(=O)Nc3ccc(C)c(Oc4ccc5c(c4)CC(=O)N5)c3)cc2C(F)(F)F)CC1	binding, competition with immobilised ligand	1 µM	94
C[C@H]1CCN(c2nccc(-c3cnn4ncccc34)n2)C1	binding	1 µM	98
CO[C@@H](C)c1c(Nc2ccc([C@@H](N(C)C(=O)C3CCS(=O)(=O)CC3)C(F)(F)F)cc2)cnc2cc(Cl)nn12	cell-free assay, competition with immobilised ligand	1 µM	93
O=C(c1ccc(Nc2ncc(Cl)c(-c3ccc(Cl)s3)n2)cc1)N1CCC(N2CCCC2)CC1	binding, competition with immobilised ligand	1 µM	57
CC1CCCN1c1nccc(-c2cnn3ncccc23)n1 (stereo not shown)	binding	1 µM	95
COc1cc(-c2cn(C3CCc4ccccc4N(CC(F)(F)F)C3=O)nn2)ccc1-n1ccc(C)n1 (stereo not shown)	cell-free assay, competition with immobilised ligand	1 µM	81
C=CC(=O)N1CCC(C(=O)NCC(=O)N2CCN(c3nc(-c4cnc(N)nc4C(F)F)nc(N4CCOCC4)n3)CC2)CC1	binding, competition with immobilised ligand	1 µM	100
CN(C)c1ncc(F)c(-c2cnn3ncccc23)n1	binding	1 µM	87
Nc1ncc2c(n1)-c1c([nH]c3ccc(C#CC4CC4)cc13)CCCC2	binding, competition with immobilised ligand	1 µM	87
O=C(c1ccc(Nc2ncc(Cl)c(-c3cc4ccccc4s3)n2)cc1)N1CCC(N2CCCC2)CC1	binding, competition with immobilised ligand	1 µM	32
CC(C)CC(=O)N1CCc2nc(-c3ccc(Br)cc3)nc(N(C)Cc3ccccc3)c2C1	cell-free assay, competition with immobilised ligand	0.1 µM	100
c1cnn2ncc(-c3ccnc(N4CCC45COC5)n3)c2c1	binding	1 µM	82
c1cncc(-c2cccc(Nc3nccc(NC4CCCCC4)n3)c2)c1	binding, competition with immobilised ligand	10 µM	84
F[C@@H]1CCN(c2nccc(-c3cnn4ncccc34)n2)C1	binding	1 µM	100
CS(=O)(=O)c1cc(C2(NC(=O)c3cncc4c3cnn4-c3ccc(F)cc3)CC2)ccn1	cell-free assay, competition with immobilised ligand	1 µM	74
